Experimental data gathered from unrelated publications.
Compare with care: the assays were run in different laboratories.
AKR1B1: Aldo-keto reductase family 1 member B1 (AKR1B1, Homo sapiens, UniProt P15121)
LATS2: Serine/threonine-protein kinase LATS2 (LATS2, Homo sapiens, UniProt Q9NRM7)

Compound | target | assay | IC50
Nc1cnccc1Nc1ccc(Cl)c(Cl)c1 | Endonuclease 8-like 1 (NEIL1, Homo sapiens, UniProt Q96FI4) | enzyme activity, inhibitor | > 100000 nM
COc1cc(/C=N/NC(=S)NN=Cc2scnc2C)ccc1Oc1ccnc2cc(Cl)ccc12 | AKR1B1 | enzyme activity, inhibitor, absorbance | 17800 nM
COc1cc(CN(CCN)C(=O)c2cccs2)ccc1OCc1ccccc1 | Transient receptor potential cation channel subfamily M member 8 (TRPM8, Homo sapiens, UniProt Q7Z2W7) | ion current, inhibitor, patch clamp | 12 nM
C[C@@H]1CNC[C@H](C)[C@@]1(O)c1ccc(-c2ccnc3[nH]cc(F)c23)cc1 | LATS2 | enzyme activity, inhibitor, radiometric | 8.7 nM
Cc1cc(-c2cc(O)ccc2Cl)cc2nnc(Nc3ccc(OCCN4CCCC4)cc3)nc12 | Tyrosine-protein kinase Lck (LCK, Homo sapiens, UniProt P06239) | cell-free assay | 0.292 nM
COc1cc(/C=N/NC(=S)NN=Cc2ccc([N+](=O)[O-])o2)ccc1Oc1ccnc2cc(Cl)ccc12 | AKR1B1 | enzyme activity, inhibitor, absorbance | 7850 nM
COc1c(Cl)cccc1Nc1c(-c2ccncc2OC[C@@H]2COCCO2)[nH]c2c1C(=O)NCC2 | Tyrosine-protein kinase Lck, phosphorylated (LCK, Homo sapiens, UniProt P06239) | enzyme activity, inhibitor, TR-FRET | 1130 nM
COc1cc(/C=N/NC(=S)NN=Cc2cccs2)ccc1Oc1ccnc2cc(Cl)ccc12 | AKR1B1 | enzyme activity, inhibitor, absorbance | 19700 nM
O=C(Nc1c[nH]nc1-c1nc2cc(CN3CCOCC3)ccc2[nH]1)NC1CC1 | LATS2 | enzyme activity, inhibitor, radiometric | 114 nM
C=CC(=O)N1CCN(c2nc(=O)n(-c3c(C)ccnc3C(C)C)c3nc(-c4c(O)cccc4F)c(F)cc23)[C@@H](C)C1 | GTPase HRas (HRAS, Homo sapiens, UniProt P01112, C181S/C184S/C186S/G12C) | enzyme activity, inhibitor | 87.1 nM
COc1cc(/C=N/NC(=S)N/N=C/c2ccc(Cl)cc2)ccc1Oc1ccnc2cc(Cl)ccc12 | AKR1B1 | enzyme activity, inhibitor, absorbance | 14900 nM
CC1CNCCC1(O)c1ccc(-c2ccnc3[nH]cc(F)c23)cc1 (stereo not drawn) | LATS2 | enzyme activity, inhibitor, radiometric | 5.6 nM
COc1cc(/C=N/NC(=S)N/N=C/c2ccc(N(C)C)cc2)ccc1Oc1ccnc2cc(Cl)ccc12 | AKR1B1 | enzyme activity, inhibitor, absorbance | 10400 nM
Cc1cc(-c2ccnc3[nH]cc(F)c23)cc(F)c1[C@@]1(O)[C@H](C)CN(C(=O)CN)C[C@@H]1C | LATS2 | target engagement in cells, BRET | 5.1 nM
Cc1cn([C@H]2C[C@H](OP(=O)(O)OC[C@H]3O[C@@H](n4cc(C)c(=O)[nH]c4=O)C[C@@H]3O)[C@@H](COP(=O)(O)OP(=O)(O)O)O2)c(=O)[nH]c1=O | dgt (Salmonella enterica, UniProt A0A5H6DAK1) | enzyme activity, inhibitor | 19700 nM
